Compounds with a hit are over-represented: about 1.3% of the library has one in this group of screens.
AF4-AF9 inh: MLL-AF4/AF9 protein interaction inhibition; P42568; actives 0.47% (n = 350,000); AlphaScreen, biotin-AF4 peptide binding to FLAG-AF9; inhibition, % at 10 µM; AID 651704;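 active = every replicate reaching a set inhibition limit, whatever the replicate mean, cut at about 25% in these data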;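 note: 0% = plate neutral control median and 100% = total signal loss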
Target sequence (P42568 whole entry, looked up): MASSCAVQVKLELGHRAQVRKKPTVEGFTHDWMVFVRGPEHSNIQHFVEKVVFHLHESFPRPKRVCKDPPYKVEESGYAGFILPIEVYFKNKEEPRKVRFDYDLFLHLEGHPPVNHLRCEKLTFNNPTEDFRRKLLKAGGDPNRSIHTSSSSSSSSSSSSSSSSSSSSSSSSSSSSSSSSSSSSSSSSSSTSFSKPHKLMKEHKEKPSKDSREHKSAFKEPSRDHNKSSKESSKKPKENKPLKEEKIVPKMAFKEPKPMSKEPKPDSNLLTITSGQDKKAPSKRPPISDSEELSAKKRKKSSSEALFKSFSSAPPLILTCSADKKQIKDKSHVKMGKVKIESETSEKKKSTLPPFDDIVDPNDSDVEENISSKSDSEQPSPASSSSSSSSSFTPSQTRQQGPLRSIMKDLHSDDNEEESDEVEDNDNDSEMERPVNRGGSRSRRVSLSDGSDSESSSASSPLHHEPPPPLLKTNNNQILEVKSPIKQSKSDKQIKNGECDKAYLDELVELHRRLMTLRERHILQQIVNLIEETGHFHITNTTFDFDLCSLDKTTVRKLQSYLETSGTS
FN deposit inh: fibronectin deposition inhibition | AH1F fibroblasts, Alexa488-fibronectin deposition fluorescence, overnight | inhibition, % at 12.6 µM | actives 0.086% (n = 350,000) | AID 743247;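 active = mean inhibition across replicates of 30% or more, regardless of how many single replicates reach that level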;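 note: positive control wells lacked labelled fibronectin entirely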
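Material – AH1F fibroblast monolayer, labelled fibronectin deposition · Reagent – labelled fibronectin 24 nM · Timing – 1 h adhesion, overnight exposure · Measured by – fluorescence at 485 nm excitation, 525 nm emission · Read-out – inhibition of fibronectin deposition signal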
SIRT5 inh: blocks human SIRT5 desuccinylation of peptide; actives 1.1% (n = 330,000); inhibition, % at 15 µM; Q9NXA8; Purified SirT5, succinyl-peptide AMC, trypsin-coupled fluorescence; in the data active = inhibition above about 15%
PDI inh: inhibitors of human protein disulfide isomerase. PDI insulin aggregation turbidity, A650, 90 min. inhibition, % at 10 µM. actives 0.052% (n = 350,000). AID 588391;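 active = mean inhibition across replicates of 30% or more, whatever share of single replicates reach that level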
ERp5 inh: inhibitors of human ERp5; ERp5 insulin aggregation, absorbance 650 nm, 90 min; inhibition, % at 9.99 µM; actives 0.05% (n = 350,000);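 active = mean replicate inhibition above about 25%, with every replicate also reaching it, limit read from the data, passing the limit was not always enough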
Starred values were filed as active, the others as inactive; ? = inconclusive; · = no result shown; + = active, no number.

SMILES	AF4-AF9 inh	FN deposit inh	SIRT5 inh	PDI inh	ERp5 inh
O=C(C[C@H]1CC[C@H]2[C@@H](COC[C@H](O)CN2Cc2cccc(C(F)(F)F)c2)O1)NCc1ccncc1	-0.9	-2.3	16.6*	·	1.5
NCc1cc2c3c(c1)CCCN3CCC2	51.3*	5.1	1.4	4.3	4.6
COc1ccc(C)cc1NC(=O)NCCC1=CCCCC1	0.2	·	-1.0	5.6	-0.8
O=C1C(=C(I)I)c2ccccc2-c2ccccc21	1.2	55.5*	-2.9	-0.1	-2.2
CC1=CC(C)(C)NC(=S)N1c1cccc2cc(S(=O)(=O)O)ccc12	-2.2	7.6	19.7*	-2.4	-2.6
CCN(C(=O)CN1C(=O)S/C(=C\c2cccc(OC)c2)C1=O)C1CCS(=O)(=O)C1 (stereo unspecified)	5.3	5.1	15.7*	12.1	3.8
COc1ccc(NC(=O)Nc2ccc3c(c2)C(=O)N([C@@H](C)CO)C[C@H](C)[C@@H](CN(C)S(=O)(=O)c2ccc(F)cc2)OCCCC[C@@H](C)O3)cc1	3.3	-31.5	7.8	·	1.3
CC(C)OC(=O)CSc1nnc(-c2ccc(Cl)cc2Cl)n1N	·	6.0	·	-8.5	·
CN1CCN(C(=O)c2cc(COc3c(F)cccc3F)on2)CC1c1ccccc1 (stereo unspecified)	0.6	-6.4	5.2	-2.1	-0.8
O=C1C(Cl)=C(NCCc2ccccc2)C(=O)c2ccccc21	-5.2	22.4	0.5	-8.2	-1.1
COc1ccc(-c2cc(C)nc(SCc3cccc(C(=O)O)c3)n2)cc1	0.6	4.9	·	-11.5	-3.0
COc1ccc(OC)c(C2Nc3ccccc3NC3=C2C(=O)CC(C)(C)C3)c1 (stereo unspecified)	-7.1	1.0	19.6*	14.4	1.4
COc1ccc(S(=O)(=O)Nc2ccc3c(c2)CC(=O)N([C@H](C)CO)C[C@H](C)[C@@H](CN(C)Cc2ccc(C(F)(F)F)cc2)O3)cc1	0.8	·	25.9*	·	12.1
COc1ccc(-c2ccc3c(c2)C2CC3CCN2C(=O)OCc2ccccc2)cc1 (stereo unspecified)	-2.2	+	0.4	7.8	6.9
Cc1nc(CN(C)Cc2nc(Cc3cccc(F)c3)no2)cs1	0.2	0.4	25.5*	2.7	5.1
C[C@H]1CN([C@@H](C)CO)S(=O)(=O)c2ccc(C#CC3CCCC3)cc2O[C@@H]1CN(C)C(=O)Nc1cc(F)ccc1F	3.0	·	19.7*	·	6.4
O=C(C[C@H]1CC[C@@H](NC(=O)c2cccc(F)c2)[C@H](CO)O1)NCc1ccccc1	-2.1	-3.6	2.3	·	-1.5
O=C(NNC(=O)c1cccs1)c1ccncc1	-2.7	0.4	21.8*	10.5	4.6
O=C(C[C@@H]1C[C@H]2c3cc(NC(=O)Nc4ccc(C(F)(F)F)cc4)ccc3O[C@H]2[C@H](CO)O1)NCc1ccc2c(c1)OCO2	5.2	-13.8	26.9*	·	-2.6
COc1ccc(N2CCN(C(=O)CN3CCN(c4nc(-c5ccc(F)cc5)cs4)CC3)CC2)cc1	27.0*	-3.9	2.4	-7.7	-0.9
O=C(Nc1ccc2c(c1)OCCO2)C(c1ccnc2ccccc12)N1CCN(c2ccc(C(F)(F)F)cn2)CC1 (stereo unspecified)	-2.6	2.8	-2.3	·	-2.4
COc1ccc(S(=O)(=O)N(C)C[C@H]2OCCCC[C@H](C)Oc3ccc(NS(=O)(=O)c4ccc(Cl)cc4)cc3C(=O)N([C@H](C)CO)C[C@H]2C)cc1	-2.3	-7.3	22.1*	·	2.3
COc1ccc(S(=O)(=O)Nc2ccc3c(c2)C(=O)N([C@@H](C)CO)C[C@@H](C)[C@@H](CN(C)C(=O)Nc2ccc(F)cc2)OCCCC[C@@H](C)O3)cc1	-0.5	·	17.8*	·	-7.8
C1CCC(n2nnnc2CN2CCN(C3CCCC3)CC2)CC1	·	·	·	-13.2	·
COc1ccc(S(=O)(=O)N(C)C[C@H]2OCCCC[C@H](C)Oc3ccc(NS(=O)(=O)c4ccc(C)cc4)cc3C(=O)N([C@H](C)CO)C[C@@H]2C)cc1	-0.4	·	22.9*	·	-2.1
CC(C)(C)N(Cc1ccccc1)C(=O)COC(=O)c1ccc(Br)o1	0.7	-13.1	0.5	-2.0	-6.9
COc1ccc(C#Cc2ccc([C@H]3[C@H](CO)N4C(=O)CN(C(=O)c5cccnc5)C[C@@H]34)cc2)cc1	-3.2	·	36.9*	·	2.7
COc1ccccc1N1CCN(/N=C/c2cc([N+](=O)[O-])ccc2Cl)CC1	?	·	-1.1	-0.1	-1.3
C[C@@H](O)C#Cc1ccc2c(c1)O[C@@H](CN(C)Cc1ccccc1)[C@@H](C)CN([C@@H](C)CO)S2(=O)=O	-4.4	-3.0	-2.1	·	0.0
